Rows were chosen to be rich in hits. Some 4.1% of all compounds tested hit in one or more screens of this group.
KCNK9 block: KCNK9 potassium channel inhibitors, primary screen, HEK293 cells, thallium flux | Potassium channel subfamily K member 9 (Homo sapiens), Q9NPC2 | FluxOR thallium flux fluorescence; stronger effect = lower value | B-score at 10 µM | 1.2% of 310,000 active;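 active = ratio B-score over 3 SD below the library mean, with starting fluorescence within 5 SD of its mean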;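 also: negative B-score means less thallium flux so channel inhibition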
KCNK3 inh: human KCNK3 channel inhibitors, primary screen, CHO cells, FluxOR thallium flux, B-score; B-score at 10 µM; AID 602410, 2012; FluxOR fluorescence; stronger effect = lower value; 0.84% of 340,000 active;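 active = B-score under library mean minus 4 SD, starting fluorescence ratio at most library mean plus 5 SD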;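 also: more negative B-score means stronger inhibition of thallium flux through KCNK3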
Cl transport mod: KCC2 cotransporter modulators, thallium flux, primary screen, cell-based, HEK293 KCC2, FluoZin-2 fluorescence, MLSMR. Solute carrier family 12 member 5 (Homo sapiens), Q9H2X9. KCC2 cells, thallium flux FluoZin-2 fluorescence. B-score of Tl+ flux slope (higher = more flux/activation; lower = inhibition) at 10 µM. 2.2% of 190,000 active. AID 1456, 2008;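 active = thallium flux slope and its plate-corrected score both differing from the plate sample mean at a set confidence after two filtering rounds, in either direction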;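 also: slope of fluorescence scaled to starting intensity during 10 to 20 s after thallium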
KCNQ1 pot: potentiators or activators of KCNQ1 channel, primary screen, cell-based, thallium flux, high-throughput; Potassium voltage-gated channel subfamily KQT member 1 (Homo sapiens), P51787; CHO-K1 KCNQ1, thallium flux FluxOR fluorescence; stronger effect = higher value; B-score at 10 µM; 0.35% of 310,000 active;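 active = fluorescence ratio B-score, a plate-corrected score, at least three library SD, with initial intensity B-score within 5 SD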
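Assay system: CHO-K1 cells stably expressing KCNQ1; Medium: assay buffer with matched DMSO; Also added: K+/Tl+ depolarizing stimulus; Dosing: single dose; Timing: dye 90 min, compound 20 min, room temperature; Measured by: kinetic FluxOR thallium fluorescence, 10-s 1-Hz baseline, 110-s post-stimulus read; Read-out: peak-minus-minimum fluorescence over initial fluorescence, negative-control normalized, B-scored.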
hERG protect: hERG rescue from dofetilide block, primary screen, cell-based, CHO-hERG, FluxOR thallium flux, dofetilide IC70; activation (rescue from dofetilide block), less the hit threshold, % at 10 µM; 0.51% of 310,000 active; dofetilide IC70 present; Voltage-gated inwardly rectifying potassium channel KCNH2 (Homo sapiens), Q12809; AID 1511, 2009;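 active = activation above the mean of controls blocked by dofetilide plus 5 SD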;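 also: thallium influx through hERG after potassium depolarization seen as dye fluorescence rise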
KCNQ1 block: inhibitors of human KCNQ1 channel, primary screen, cell-based, thallium flux, high-throughput. Potassium voltage-gated channel subfamily KQT member 1 (Homo sapiens), P51787. CHO-K1 KCNQ1, FluxOR thallium flux fluorescence; stronger effect = higher value. B-score at 10 µM. 1.3% of 310,000 active. AID 2642, 2010;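 active = compounds whose thallium flux B-score, printed positive for inhibition, exceeds three library SD while starting fluorescence stays within three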;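 also: channel opened by potassium depolarization with thallium stimulus after 20 min compound exposure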
KCNQ1 block val: KCNQ1 potassium channel inhibitors, confirmation, cell-based, Tl flux, duplicate; shares compounds with KCNQ1 block; KCNQ1 cell line, FluxOR thallium flux fluorescence; inhibition, % at 10 µM; 93% of 1,600 active;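 active = primary screen active, with duplicate mean exceeding buffer control mean plus 3 SD of buffer wells, cut at about 28% in these data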
CHO Tl flux: thallium flux effects in parental CHO cells, counter-screen for KCNQ1 inhibitor project, cell-based, Tl flux | shares compounds with KCNQ1 block | fluorescence ratio (Tl flux) at 10 µM | 21% of 1,600 active | parental CHO-K1, FluxOR thallium flux fluorescence ratio; stronger effect = lower value; zero means no signal rise above baseline | AID 588366, 2011;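 active = mean of duplicate thallium-flux fluorescence ratios in parental host cells more than 5 SD below the buffer control mean, cut at about 0.38 in these data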;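 also: ratio is peak minus minimum fluorescence divided by baseline fluorescence; actives read low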
KCNQ1 APC inh: KCNQ1 channel inhibitors, confirmation, orthogonal assay, cell-based, automated electrophysiology; shares compounds with KCNQ1 block; KCNQ1-CHO cells, automated patch clamp current; calls only at 10 µM; 20% of 490 active;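 active = KCNQ1 current drop exceeding 3 SD of negative control wells, seen in both duplicate runs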;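 also: steady state current during a 2 s step from -80 to +40 mV; negative values mean current inhibition and positive values mean potentiation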
KCNQ2 spec: KCNQ2 channel inhibition, selectivity assay for KCNQ1 inhibitor project, cell-based; shares compounds with KCNQ1 block; KCNQ2 cells, FluxOR thallium flux fluorescence; inhibition, % at 10 µM; 71% of 1,600 active;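 active = mean percent inhibition of the KCNQ2 thallium signal more than 5 SD above the buffer-only control wells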;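 also: KCNQ2 expressed in CHO cells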
KCNQ1-KCNE1 inh: KCNQ1/KCNE1 channel inhibition, selectivity assay for KCNQ1 inhibitor project, CHO-K1 cells, thallium flux, FluxOR; shares compounds with KCNQ1 block; FluxOR thallium flux fluorescence; inhibition, % at 10 µM; 77% of 1,600 active;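 active = mean percent inhibition of duplicate wells above the buffer-only control mean plus 3 SD of those controls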
Target sequence (P51787 whole entry, looked up): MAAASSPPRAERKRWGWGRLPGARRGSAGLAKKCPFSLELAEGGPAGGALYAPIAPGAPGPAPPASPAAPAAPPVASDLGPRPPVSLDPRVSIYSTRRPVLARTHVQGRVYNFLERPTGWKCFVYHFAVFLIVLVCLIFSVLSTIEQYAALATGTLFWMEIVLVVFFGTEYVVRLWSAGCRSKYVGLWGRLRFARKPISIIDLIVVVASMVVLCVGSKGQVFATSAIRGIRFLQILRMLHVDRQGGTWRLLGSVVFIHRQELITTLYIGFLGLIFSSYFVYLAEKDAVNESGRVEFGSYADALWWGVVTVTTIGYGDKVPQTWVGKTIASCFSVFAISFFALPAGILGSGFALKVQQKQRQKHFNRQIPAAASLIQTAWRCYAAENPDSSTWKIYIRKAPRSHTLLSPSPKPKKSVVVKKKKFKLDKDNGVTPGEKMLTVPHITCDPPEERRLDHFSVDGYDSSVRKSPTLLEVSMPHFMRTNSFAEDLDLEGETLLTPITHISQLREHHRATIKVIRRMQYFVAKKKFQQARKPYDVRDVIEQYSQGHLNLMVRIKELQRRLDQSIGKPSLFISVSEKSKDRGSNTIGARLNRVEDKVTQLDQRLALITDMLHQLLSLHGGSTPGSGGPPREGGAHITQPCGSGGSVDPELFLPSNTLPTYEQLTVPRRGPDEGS
Large screens that a line does not name were inactive (follow-up assays come after a bar, where shown).

Cc1cc(-c2n[nH]c(=S)n2/N=C/c2ccc(C)s2)n[nH]1	none
O=C(Cc1csc(NC(=O)Nc2cccc(Cl)c2)n1)NCc1ccccn1	KCNQ1 block 8 (no result: Cl transport mod) | KCNQ1 block val 92 | CHO Tl flux inactive | KCNQ1 APC inh inactive | KCNQ2 spec 94% | KCNQ1-KCNE1 inh 51%
CC(C)(C)NC(=O)C(c1cccnc1)N(C(=O)c1ccc(Cl)nc1)C1CCCC1 (configuration not stated)	none (no result: Cl transport mod)
Cc1ccc(SCCNS(=O)(=O)c2ccc(F)cc2)cc1	KCNQ1 block 7 (no result: Cl transport mod) | KCNQ1 block val 47 | CHO Tl flux inactive | KCNQ2 spec 62% | KCNQ1-KCNE1 inh 50%
Cc1cccc(NC(=O)C2CCN(S(=O)(=O)c3c(C)c(C)cc(C)c3C)CC2)n1	KCNQ1 block 6 (no result: Cl transport mod) | KCNQ1 block val 77.5 | CHO Tl flux inactive | KCNQ2 spec 77.0% | KCNQ1-KCNE1 inh 177.0%
S=C(NCCCc1ccccc1)Nc1ccccc1Cl	KCNQ1 block 7 | KCNQ1 block val 100 | CHO Tl flux inactive | KCNQ1 APC inh inactive | KCNQ2 spec 61% | KCNQ1-KCNE1 inh 38%
Cc1ccc(OC(=O)c2ccc(S(=O)(=O)N(C)C)cc2)c(-n2nc3ccccc3n2)c1	none (no result: Cl transport mod)
Cc1cc(C)nc(SCC(=O)Nc2ccnc3ccccc23)n1	KCNQ1 block 6 | KCNQ1 block val 90.0 | CHO Tl flux inactive | KCNQ1 APC inh inactive | KCNQ2 spec 89.7% | KCNQ1-KCNE1 inh inactive
O=C(c1cccc(N2C(=O)C3C4C=CC(C4)C3C2=O)c1)N1CCCc2ccccc21 (configuration not stated)	KCNQ1 block 10 | KCNQ1 block val inactive | CHO Tl flux inactive | KCNQ2 spec inactive | KCNQ1-KCNE1 inh 46%
COc1cccc(NC(=O)c2ccccc2)c1	none (no result: KCNK9 block, Cl transport mod, KCNQ1 pot, hERG protect, KCNQ1 block)
COc1ccc(C(=O)NC(=S)NNC(=O)[C@H]2C[C@@H]2c2ccccc2)cc1OC	none
CC(=O)c1ccc(OCCCCOc2ccc(C(C)=O)cc2)cc1	none (no result: Cl transport mod)
Cc1cccc(OCC(=O)Nc2ccc3c(c2)nc(CCN2CCN(C)CC2)n3C)c1	KCNQ1 block 9 (no result: Cl transport mod) | KCNQ1 block val inactive | CHO Tl flux inactive | KCNQ2 spec inactive | KCNQ1-KCNE1 inh inactive
Fc1ccc(-c2nc3ccccc3[nH]2)cc1	none
Cc1ccc(-c2csc(NC(=O)CSc3nc4ccccc4c(=O)n3CCCN(C)C)n2)cc1	KCNQ1 block 8 | KCNQ1 block val 118 | CHO Tl flux 0.29 | KCNQ2 spec 101% | KCNQ1-KCNE1 inh 154%
CCOC(=O)c1ccc(N2CCN(c3ccccc3F)CC2)c(NC(=O)Nc2ccccc2)c1	KCNQ1 block 6 | KCNQ1 block val 118.5 | CHO Tl flux 0.362 | KCNQ2 spec 118.3% | KCNQ1-KCNE1 inh 138.0%
CCOc1cc(/C=C2\SC(=S)N(NS(=O)(=O)c3ccccc3)C2=O)ccc1O	none (no result: Cl transport mod)
COc1ccc(OCC(=O)Nc2nccs2)cc1	KCNQ1 block 7 (no result: Cl transport mod) | KCNQ1 block val inactive | CHO Tl flux inactive | KCNQ2 spec inactive | KCNQ1-KCNE1 inh inactive
CCCSc1nnc(NC(=O)Nc2ccc(F)cc2)s1	KCNQ1 block 8 | KCNQ1 block val 49.5 | CHO Tl flux inactive | KCNQ2 spec 60.3% | KCNQ1-KCNE1 inh 37.0%
COc1ccc(C(=O)CC(=O)C(=O)Nc2cc(Cl)c(OC)cc2OC)cc1	none
COc1ccc(Nc2nc(N3CCCC3)nc3ccccc23)c(OC)c1	KCNQ1 block 7 | KCNQ1 block val 112 | CHO Tl flux inactive | KCNQ2 spec 81% | KCNQ1-KCNE1 inh 137%
Cc1ccc(C(=O)CSc2nc(N)cc(=O)[nH]2)cc1	none (no result: Cl transport mod)
O=c1[nH]c(=O)n(-c2ccc(F)cc2)c2c1C(C(F)(F)F)(C(F)(F)F)N=C(c1ccc(F)cc1)N2	KCNQ1 block 6 | KCNQ1 block val 57 | CHO Tl flux inactive | KCNQ2 spec 64% | KCNQ1-KCNE1 inh inactive
Cc1cc(C)nc(N2CCC(C(=O)N3CCN(c4cc(Cl)ccc4C)CC3)CC2)n1	KCNQ1 block 9 | KCNQ1 block val 139.5 | CHO Tl flux inactive | KCNQ1 APC inh inactive | KCNQ2 spec 111.0% | KCNQ1-KCNE1 inh 175.5%
CCN(CC(O)c1cccc(O)c1)C(=O)C12CC3CC(CC(C3)C1)C2 (configuration not stated)	KCNQ1 block 6 (no result: Cl transport mod) | KCNQ1 block val 66 | CHO Tl flux inactive | KCNQ2 spec 77% | KCNQ1-KCNE1 inh 43%
Cc1cc(C(=O)CSc2nc3ccc(Cl)cc3[nH]2)c(C)n1CC1CCCO1 (configuration not stated)	KCNQ1 block 8 | KCNQ1 block val 126 | CHO Tl flux inactive | KCNQ1 APC inh inactive | KCNQ2 spec 109% | KCNQ1-KCNE1 inh 121%
CCCC(=O)Nc1ccc(S(=O)(=O)Nc2cc(OC)ncn2)cc1	none (no result: Cl transport mod)
CCCc1cc(C(=O)N2CCN(C(c3ccccc3)c3ccccc3)CC2)no1	KCNQ1 block 10 | KCNQ1 block val 125.5 | CHO Tl flux inactive | KCNQ1 APC inh inactive | KCNQ2 spec 106.3% | KCNQ1-KCNE1 inh 162.5%

Screening results as filed in PubChem BioAssay.
